{"source": "paper PMC6301001", "about": "(Cancer chemotherapy and pharmacology, 2015)", "key": {"[1]": {"test_system": "U251 xenografts injected into the hind limb", "conditions": "cited from earlier work"}, "[2]": {"conditions": "cited from earlier work"}, "[3]": {"test_system": "mouse model of DIPG in which the PI3Kinase/Akt pathway is activated", "conditions": "genetically engineered mouse model of DIPG; cited from earlier work"}, "glioma cell lines": {"test_system": "glioma cell lines", "conditions": "cited from earlier work"}, "[4]": {"assay_type": "in vivo, rhesus monkeys (Macaca mulatta)", "procedure,_shortened": "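Three adult male rhesus monkeys with an implanted fourth-ventricular CSF catheter/reservoir, sedated with ketamine (10 mg/kg IM), then given a single 7 mg/kg oral dose by nasogastric tube. CSF (0.3 ml) sampled at 0–10, 24 and 48 h, then in a repeat study on days 0–64. Total drug by HPLC/MS/MS (LLOQ 0.1 ng/ml). Non-compartmental analysis: observed Cmax; trapezoidal AUC0–inf; t1/2 = 0.693/terminal rate constant; penetration = CSF/plasma AUC0–inf.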"}, "[5]": {"assay_type": "in vivo, rhesus monkeys (Macaca mulatta)", "conditions": "single oral dose 7 mg/kg; for Cl: plasma clearance", "procedure,_shortened": "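Single 7 mg/kg oral dose by nasogastric tube under ketamine sedation to three adult male rhesus monkeys (10.5–14.7 kg) fitted with central venous ports. Blood sampled at 0–10, 24 and 48 h, then on days 0–64; plasma held at –80 °C. Total drug by HPLC/MS/MS after acetonitrile precipitation with miltefosine internal standard; standards 0.001–10 µg/ml; LLOQ 1 ng/ml. Non-compartmental: observed Cmax/Tmax, trapezoidal AUC0–inf, t1/2 = 0.693/k, Cl = dose/AUC0–inf.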"}, "[6]": {"conditions": "adult patients with solid tumors, cited from earlier work"}, "human tumor cell lines": {"test_system": "human tumor cell lines", "conditions": "wide variety of human tumor cell lines; reported range; cited from earlier work"}, "[7]": {"conditions": "CSF, individual NHP, single oral dose 7 mg/kg, 7 mg/kg"}}, "note": "“And” between values parts separate entries of the source, which are not always exact repeats. Identical values can stand only once. “Also recorded” adds a separate entry of the source. Like-named read-outs stand apart in the source and are kept apart here.", "data": [{"smiles": "CCCCCCCCCCCCCCCCCCOP(=O)([O-])OC1CC[N+](C)(C)CC1", "note": "[Perifosine]", "values": [{"measurement": "activity in vivo in mice bearing U251 xenografts", "setting": "[1]", "value": "demonstrated activity"}, {"measurement": "tolerability in early phase clinical trials", "setting": "[2]", "value": "relatively well tolerated"}, {"measurement": "single-agent responses in patients", "setting": "[2]; renal cell carcinoma, sarcoma and Waldenstroms macroglobulinemia, Phase I and Phase II", "value": "single-agent objective responses have been reported"}, {"measurement": "activity in mouse model of pontine glioma", "setting": "[3]", "value": "absent activity; also recorded: lacked activity; also recorded: no activity was observed"}, {"measurement": "activity in vitro against glioma cell lines", "setting": "glioma cell lines", "value": "demonstrated activity"}, {"measurement": "t 1/2", "setting": "[4]; CSF terminal half-life, individual NHP, single oral dose 7 mg/kg, 7 mg/kg", "value": "146 h and 277 h and 350 h"}, {"measurement": "Cmax", "setting": "[4]; [7]", "value": "1.85 ng/mL and 4.39 ng/mL and 4.57 ng/mL"}, {"measurement": "Tmax", "setting": "[4]; [7]", "value": "63.6 h and 235.3 h and 235.4 h"}, {"measurement": "AUC", "setting": "[4]; CSF, individual NHP, single oral dose 7 mg/kg, T = 0 to infinity, 7 mg/kg", "value": "1.031 µg·h/mL and 3.44 µg·h/mL and 2.89 µg·h/mL"}, {"measurement": "maximum measured CSF concentration", "setting": "[4]; CSF, mean of 3 NHP, single oral dose 7 mg/kg, molar equivalent", "value": 7.8, "unit": "nM"}, {"measurement": "CSF AUC", "setting": "[4]; CSF, median (range) of 3 NHP, single oral dose 7 mg/kg", "value": "6358 (2266–7568) nM/h"}, {"measurement": "Cmax in the CSF in initial experiments", "setting": "[4]; CSF, oral 7.0 mg/kg, collection up to 48 h, 7 mg/kg", "value": "had not been reached by 48 h; also recorded: has not been reached by 48 h"}, {"measurement": "time to maximum CSF concentration", "setting": "[4]; CSF, single oral dose 7 mg/kg, 7 mg/kg", "value": "> 7 days and 7 days"}, {"measurement": "Kp", "setting": "[4]; male, rhesus monkey, CSF, po, 7 mg/kg", "value": 0.0016}, {"measurement": "AUCCSF:AUCPl (ratio of CSF to plasma exposure)", "setting": "[4]; mean of 3 NHP, single oral dose 7 mg/kg", "value": ".0016"}, {"measurement": "time levels were measurable in both plasma and CSF", "setting": "[4]; plasma and CSF, after a single oral dose", "value": "> 2", "unit": "months"}, {"measurement": "CSF concentrations relative to plasma concentrations (fold less)", "setting": "[4]; single oral dose 7 mg/kg", "value": 1000, "unit": "fold"}, {"measurement": "Cl", "setting": "[5]; individual NHP, 7 mg/kg", "value": "77.6 mL/h and 36.5 mL/h and 63.3 mL/h"}, {"measurement": "Cl", "setting": "[5]; mean (range) of 3 NHP", "value": 59.1, "unit": "mL/h"}, {"measurement": "T 1/2", "setting": "[5]; plasma terminal half-life, individual NHP, 7 mg/kg", "value": "193 h and 170 h"}, {"measurement": "AUC", "setting": "[5]; plasma, individual NHP, T = 0 to infinity, 7 mg/kg", "value": "2139 µg·h/mL and 1137 µg·h/mL"}, {"measurement": "Cmax", "setting": "[5]; plasma, individual NHP, sampling to 64 days, 7 mg/kg", "value": "8800 ng/mL and 5300 ng/mL"}, {"measurement": "time plasma concentrations remained >1 µM", "setting": "[5]; plasma", "value": "> 28", "unit": "days"}, {"measurement": "terminal half-life in humans", "setting": "[6]; 50–350 mg/day orally for 3 weeks", "value": 105, "unit": "h"}, {"measurement": "plasma half-lives", "setting": "[6]; oral dose", "value": "80 to 116", "unit": "h"}, {"measurement": "time of peak plasma concentrations", "setting": "[6]; oral dose", "value": "8 to 24", "unit": "h"}, {"measurement": "IC.50", "setting": "human tumor cell lines", "value": ".09 to 9.2 µg/mL"}]}]}
